High-throughput results (PubChem)
This is a sample that favours compounds with a hit; in the whole collection about 3.2% have one here.
NR2E3 ag-1: activates human NR2E3 receptor; inhibition of corepressor binding, % at 3.98 µM; CHO-S Gal4-NCOR/VP16-NR2E3 two-hybrid, luciferase; Q9Y5X4; 360,000 compounds, 0.35% hits;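 active = inhibition above the mean of all tested compounds plus 3 SD, cut at about 70% in these data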;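 note: 0% = DMSO with NR2E3 transfected cells and 100% = cells lacking NR2E3 construct; higher means lower luciferase signal from less NR2E3 corepressor binding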
Target sequence (Q9Y5X4 whole entry, looked up, the tested form may be a part): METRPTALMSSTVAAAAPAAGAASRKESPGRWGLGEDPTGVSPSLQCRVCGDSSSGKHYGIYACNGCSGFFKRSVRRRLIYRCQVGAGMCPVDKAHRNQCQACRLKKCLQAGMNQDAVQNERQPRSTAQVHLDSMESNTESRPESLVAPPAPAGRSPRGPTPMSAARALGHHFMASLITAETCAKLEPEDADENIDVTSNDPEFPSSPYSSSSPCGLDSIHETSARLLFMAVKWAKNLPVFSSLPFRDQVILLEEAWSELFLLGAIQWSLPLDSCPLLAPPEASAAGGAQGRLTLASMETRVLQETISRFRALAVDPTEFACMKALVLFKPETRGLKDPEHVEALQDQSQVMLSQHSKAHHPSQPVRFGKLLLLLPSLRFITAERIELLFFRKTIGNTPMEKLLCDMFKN
JMJD2C inh: blocks human GASC-1 demethylase activity | Q9H3R0 | GST-JMJD2C(1-420) H3K9me3 demethylation, DELFIA europium | inhibition, % at 2.35 µM | 330,000 compounds, 0.069% hits;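 active = more than half of a compound's replicate wells show inhibition beyond 50%, single wells judged on their own value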;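 note: signal counts dimethyl H3K9 product captured on neutravidin plate; 0% = median of DMSO wells and 100% = 0.3 times that DMSO median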
SMARCA2 activ: activators of SMARCA2 function. activation, % at 9.1 µM. AID 652017. 370,000 compounds, 1% hits. MG213 cells, MMTV-luciferase reporter, dexamethasone, overnight; in the data active = activation above about 7.8%;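 note: 0% = vehicle wells and 100% = reference activator wells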
DAX1 inh-1: inhibitors of human orphan nuclear receptor DAX1 (NR0B1). HEK293 Gal4-DAX1 luciferase reporter, luminescence. inhibition, % at 6.75 µM. 340,000 compounds, 0.99% hits. AID 504766;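 active = inhibition above the mean over all tested compounds plus 3 SD, cut at about 4.2% in these data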;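 note: 0% = DAX1-transfected cells with DMSO and 100% = empty-vector control cells with DMSO; inhibition shows as a rise in luminescence from relieved DAX1 repression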
Target sequence (P51843 207-470 limits assumed): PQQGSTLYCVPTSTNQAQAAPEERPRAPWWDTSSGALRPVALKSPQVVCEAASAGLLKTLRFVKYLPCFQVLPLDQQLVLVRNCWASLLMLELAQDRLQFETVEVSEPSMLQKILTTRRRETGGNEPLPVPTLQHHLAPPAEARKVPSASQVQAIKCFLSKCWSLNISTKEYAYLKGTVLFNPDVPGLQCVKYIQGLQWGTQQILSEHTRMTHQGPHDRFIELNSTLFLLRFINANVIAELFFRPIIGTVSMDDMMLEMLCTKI
DAX1 inh-2: DAX1 (NR0B1) inhibition, primary screen | HEK293T StAR-luciferase reporter, SF-1/DAX-1 repression relief | 370,000 compounds, 1.1% hits | inhibition, % at 6.8 µM | AID 652010;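 active = inhibition above the mean over all tested compounds plus 3 SD, cut at about 3.6% in these data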;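 note: 0% = DAX-1 cells with DMSO and 100% = cells lacking DAX-1 with DMSO; higher inhibition means more luminescence from relief of DAX-1 repression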
NR2E3 ag-2: NR2E3 (human) agonism; Q9Y5X4; GST-NR2E3/biotin-RetCOR TR-FRET, 1536-well; inhibition of corepressor binding, % at 4.78 µM; 320,000 compounds, 0.12% hits; AID 2300;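 active = percent inhibition above the cutoff of mean plus 3 SD of all tested compounds, set per screening campaign, cut at about 20% in these data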;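 note: 0% = DMSO wells and 100% = biotin wells as full block of FRET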
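Assay system: NR2E3–RetCOR corepressor complex. Quantity: 1.35 nM GST-NR2E3. Buffer or medium: pH 7.5 Tris-based buffer. Reagent: biotinylated RetCOR corepressor at 7 nM final. Schedule: 5 h at 4 °C. Detection: TR-FRET, emission read at 617 and 671 nm. Replicates: one well per compound, singlicate testing.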
SMARCA2 conf: confirmation of SMARCA2 (BRM) function activators; shares compounds with SMARCA2 activ; MG213 cells, MMTV-luciferase with dexamethasone, luminescence, overnight; MG213 cells expressing E1A, Rb sequestered; DMSO wells 0%, reference activator 100%; 3,500 compounds, 30% hits; activation, % at 9.1 µM;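 active = activation above its plate's cutoff, the mean activation of tested wells plus 3 SD, cut at about 7.9% in these data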
VP16 Luc act: counter-screen for SMARCA2 activators: GAL4-VP16 luciferase reporter activation; shares compounds with SMARCA2 activ; HEK293 GAL4-VP16 pG5luc reporter, luciferase luminescence; scaled: DMSO wells 0%, SAHA wells 100%; activation, % at 9.1 µM; 3,500 compounds, 41% hits;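 active = activation above the solvent-only control well mean plus 3 SD, averaged across control plates, cut at about 5.2% in these data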
The depositor's hits bear a star; / = not tested or not shown.

SMILES	NR2E3 ag-1	JMJD2C inh	SMARCA2 activ	DAX1 inh-1	DAX1 inh-2	NR2E3 ag-2	SMARCA2 conf	VP16 Luc act
CCN(CC)C(=O)CC[C@@H]1CC[C@]2(CCCN(Cc3ccc(Cl)cc3)C2)O1	/	/	-3.3	/	0.6	/	/	/
O=C(OCc1cn(Cc2ccc(Cl)cc2)nn1)N1CCCC1	/	/	-1.4	/	-0.8	/	/	/
Cc1nc(N2CCOCC2)nc(Oc2ccccc2)c1[N+](=O)[O-]	-4.1	10.5	10.6*	0.4	-0.1	-3.5	1.0	-1.6
CCC(C)c1ccc(OCCN2CCCC2)cc1 (stereo not drawn)	-14.1	-14.6	9.2*	-0.4	0.1	0.9	2.7	1.1
COCC1CCN(C(=O)c2cc(COc3ccc(-n4cncn4)cc3)on2)CC1	15.9	0.4	-0.7	-0.4	-0.5	2.5	/	/
O/N=C\c1ccc(-c2ccccc2)o1	-48.9	-5.5	9.5*	4.0	0.1	-2.9	6.2	4.8
Nc1nn(-c2ccccc2)c(N)c1N=Nc1ccccc1	-251.2	-3.3	14.6*	-1.0	1.3	3.1	7.4	26.7*
OCCCCCN=c1cc(-c2ccccc2)oc2ccc(Cl)cc12	-53.8	-4.3	13.3*	2.1	0.6	-0.1	19.0*	0.9
N#Cc1ccsc1NC(=O)CSc1nnc(-c2ccccc2)o1	-8.5	-5.1	19.4*	-0.4	0.5	-0.4	0.7	1.4
O=C(OC12CCCN(C1)/C(=C/c1ccncc1)C2)c1ccccc1 (stereo not drawn)	/	/	-3.5	/	-3.3	/	/	/
CC1(C(=O)OCc2cc(=O)n3cc(Br)ccc3n2)CC1(Cl)Cl (stereo not drawn)	-106.7	-0.7	10.1*	0.4	3.2	2.4	9.4*	13.3*
CCCCCCc1c[nH]c2ccc(O)c(-c3ccccc3)c12	/	/	-4.0	/	0.5	/	/	/
Cc1ccc(N2Cc3ccccc3C2=O)cc1	-208.7	-13.3	10.2*	5.4*	1.9	-4.6	2.7	5.0
CCOc1ccc(-n2c(SCc3ccc(C#N)cc3)nnc2-c2ccco2)cc1	/	/	-7.7	/	-1.1	/	/	/
COc1ccccc1NC(=O)Nc1ccc(S(=O)(=O)Nc2onc(C)c2C)cc1	-5.5	1.2	8.2*	0.7	1.8	3.6	-1.1	-0.1
COC(=O)c1cc(NC(=O)c2c(C)noc2C)ccc1N1CCOCC1	18.0	-5.3	9.2*	1.1	0.7	2.0	2.7	0.5
COc1ccc(CN2C(=O)COc3ccccc3C2c2nnnn2C2CCCCC2)cc1 (stereo not drawn)	/	/	-0.7	/	0.4	/	/	/
CN[C@H]1C[C@H]2c3[nH]c4c(-c5cccc(C)c5)cccc4c3CCN2C(=O)[C@H]1[C@H](C)O	/	/	-1.7	/	1.2	/	/	/
CN1CCCC1(C)C(=O)Nc1ccc(-n2cccc2)cc1 (stereo not drawn)	-20.1	/	8.2*	/	3.4	/	4.4	3.5
CCC(C)[C@H]1CNCCN1CCc1cc(C(F)(F)F)cc(C(F)(F)F)c1 (stereo partly drawn)	16.6	4.8	-1.1	0.4	0.0	-0.7	/	/
CCC(C)(C)C1CCC2(CC1)NC(=O)N(CC(=O)NCCc1c[nH]c3ccccc13)C2=O (stereo not drawn)	3.4	-5.1	8.1*	0.8	-0.2	-2.2	3.3	1.7
Nc1nnnn1/N=C/C=C/c1ccccc1	-40.5	7.9	-0.9	0.0	0.9	-0.9	/	/
CCCCNC(=O)C1(C(=O)C2CC2)CC(c2ccccc2C(F)(F)F)=NO1 (stereo not drawn)	/	/	-1.2	/	-0.7	/	/	/
Cc1ccc(-c2noc(-c3ccoc3C)n2)cc1	-20.4	-3.2	10.4*	0.6	1.2	-1.7	8.2*	10.1*
COc1ccc(Cn2ccc3ccc(-c4ccc5ccn(Cc6ccccc6)c5c4)cc32)cc1	/	/	-2.0	/	-0.1	/	/	/
SMILES	NR2E3 ag-1	JMJD2C inh	SMARCA2 activ	DAX1 inh-1	DAX1 inh-2	NR2E3 ag-2	SMARCA2 conf	VP16 Luc act
Cn1c2ccccc2c(=O)c2cc(C#Cc3ccccn3)ccc21	-125.9	-6.0	8.1*	1.5	0.5	5.9	20.6*	5.3*
O=C(Nc1cccc(C(F)(F)F)c1)C(=O)N1CCCCC1	2.7	-11.3	9.5*	-0.8	-0.1	2.9	2.0	2.6
CN(C)c1cc[n+](CC(=O)N2c3ccccc3Sc3ccccc32)cc1	-5.0	-3.5	-4.2	-0.7	-0.3	1.6	/	/
COCCCn1c(=O)/c(=C\c2ccccc2OC(F)F)s/c1=C(/C#N)C(=O)NC(C)C	-3.7	-0.6	14.0*	-1.0	0.8	7.1	4.8	1.8
O=C(c1ccc(F)cc1)N1CCN2C(=O)c3ccccc3C12c1ccccc1 (stereo not drawn)	-2.8	-11.3	7.4	1.4	0.2	0.6	/	/
CC(=O)Nc1ccc(-c2c(C)cc3oc(=O)cc(-c4ccccc4)c3c2C)cc1	8.0	/	9.2*	-1.2	-3.5	/	-1.9	1.7
COc1ccc(-c2nnc(-c3ccc(N(C)C)cc3)o2)cc1	-82.5	0.8	16.4*	1.6	1.2	5.7	12.1*	1.1
COc1ccc(-n2c(CN3CCC(C(N)=O)CC3)nc3ccc([N+](=O)[O-])cc3c2=O)c(OC)c1	-44.5	1.4	8.0*	3.7	-0.5	2.7	0.9	1.1
CCN(CC)CCn1c2ccccc2c2cnc(N)c(C#N)c21	-53.7	-4.2	47.4*	2.9	3.9*	2.3	70.9*	-2.5
Cc1ccc(CONC(=O)c2ccc(Cl)cc2)cc1	-49.5	2.5	1.3	1.4	1.5	0.1	/	/
CC1CCN(S(=O)(=O)c2ccc(NC(=O)CCN3C(=O)C4CC=CCC4C3=O)cc2)CC1 (stereo not drawn)	-9.2	/	-0.2	-0.3	-1.6	3.4	/	/
CCc1nnc(NC(=O)CSc2ccc(-c3nc4ccc(C)cc4[nH]3)cn2)s1	-32.8	-1.8	8.7*	2.9	4.4*	-14.5	8.4*	11.7*
COc1ccc(S[C@]2(C(=O)N3CCN(c4ncccn4)CC3)CC(=O)N(c3ccc(Cl)cc3)[C@@H]2c2ccc(OC)cc2)cc1	/	/	1.8	/	-0.8	/	/	/
C[C@@]12CCC[C@@](C)(C(=O)O)C1CC[C@@]13C[C@@H](NCc4ccccc4)[C@@](C)(CCC12)C3 (stereo partly drawn)	11.6	1.7	1.1	0.9	0.1	-2.0	/	/
N#Cc1ccccc1NCCCN1CCC(C(O)(c2ccccc2)c2ccccc2)CC1	/	/	-4.3	/	0.1	/	/	/
CCC(C)c1ccc(NC(=O)c2cccnc2)cc1 (stereo not drawn)	-96.1	-12.0	9.8*	1.0	3.1	2.0	8.2*	12.4*
